Results: ChEMBL document CHEMBL5678813, “Optimization of a novel series of N-phenylindoline-5-sulfonamide-based acyl CoA:monoacylglycerol acyltransferase-2 inhibitors: Mitigation of CYP3A4 time-dependent inhibition and phototoxic liabilities” (Bioorg Med Chem, 2015)

Legend:
[1] = Oral bioavailability in mouse at 1 mg/kg administered as cassette dose by LC/MS/MS analysis; type: ADME, organism-based; conditions: in vivo
In short: (§1)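 Non-fasted mice dosed by cassette, iv 0.1 mg/kg or po 1 mg/kg suspended in 0.5% methylcellulose aqueous solution; plasma obtained from blood by centrifugation, deproteinized with acetonitrile, and compound concentrations measured by LC/MS/MS.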

[2] = molecular target: 2-acylglycerol O-acyltransferase 2 (Homo sapiens, UniProt Q3SYC2); experiment: Inhibition of N-terminal FLAG-tagged full-length human MGAT2 expressed in human FreeStyle 293-F cell membrane using 13Cx18oleoyl-CoA and 2-oleoyl-glycerol as substrate preincubated for 60 mins followed by substrate addition and measured after 30 mins by RapidFire mass spectrometric analysis; type: cell membranes
2-acylglycerol O-acyltransferase 2 (Homo sapiens, UniProt Q3SYC2), sequence (Q3SYC2 whole entry): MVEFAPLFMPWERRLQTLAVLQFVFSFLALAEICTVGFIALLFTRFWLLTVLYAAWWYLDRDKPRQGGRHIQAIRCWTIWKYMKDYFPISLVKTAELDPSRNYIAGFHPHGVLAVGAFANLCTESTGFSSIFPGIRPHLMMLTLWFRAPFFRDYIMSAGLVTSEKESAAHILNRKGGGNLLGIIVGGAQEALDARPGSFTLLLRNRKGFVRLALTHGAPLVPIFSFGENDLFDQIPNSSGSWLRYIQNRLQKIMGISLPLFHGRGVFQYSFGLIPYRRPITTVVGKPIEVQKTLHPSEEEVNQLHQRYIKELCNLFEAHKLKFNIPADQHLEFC
In short: (§2)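 FreeStyle293 cells transfected and harvested after 2 days; total membranes isolated by ultracentrifugation. Reaction started with 13C18 oleoyl-CoA and 2-oleoyl-glycerol (20 µM each), run 30 min at room temperature. Stopped with acetonitrile/formic acid containing 1,2-dioleoyl-glycerol; read by RapidFire/MS.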

[3] = Volume of distribution at steady state in mouse at 0.1 mg/kg, iv administered as cassette dose by LC/MS/MS analysis; type: ADME, organism-based; conditions: in vivo, read-out: Vdss; in short: as §1
[4] = Total clearance in mouse at 0.1 mg/kg, iv administered as cassette dose by LC/MS/MS analysis; type: ADME, organism-based; conditions: in vivo; in short: as §1
[5] = 1-Octanol/aqueous buffer partition coefficient, logD of the compound at pH 7.4 by HPLC analysis; type: physicochemical
[6] = Metabolic stability in mouse liver microsomes assessed as intrinsic clearance at 1 uM incubated for 15 to 30 mins in presence of NADPH-generating system by LC/MS/MS analysis; type: ADME, Microsome; conditions: time 15-30 min, read-out: CLH
In short: (§3)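 Compound at 1 µM with 0.2 mg/mL liver microsomal protein in 50 mM phosphate buffer pH 7.4. Reaction started by NADPH-generating system (5 mM MgCl2, 5 mM glucose-6-phosphate, 0.5 mM β-NADP+, 1.5 U/mL G6PDH). Stopped with acetonitrile at 15 and 30 min and analysed by LC/MS/MS. Velocity taken as slope of concentration–time plot.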

[7] = Permeability of compound at pH 7.4 by PAMPA assay; type: ADME; conditions: read-out: permeability
In short: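 Passive permeability measured by PAMPA at pH 7.4.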

[8] = MRT in mouse at 1 mg/kg, po administered as cassette dose by LC/MS/MS analysis; type: ADME, organism-based; conditions: in vivo; in short: as §1
NIH3T3 = experiment: Cytotoxicity against BALB/c mouse 3T3 cells assessed as reduction in cell viability at 6.25 uM incubated for 1 hrs in absence of UV irradiation by Celltiter-Glo assay relative to control; type: toxicity, cell-based; conditions: nih3t3, 1 h
In short: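 BALB/c 3T3 cells seeded at 2.5 × 10^3 cells/well and grown 1 day. Compound at 6.25 µM in EBSS with 1 mM HEPES, preincubated 1 h. Plate kept dark (–UV) while the paired plate was irradiated. Medium replaced, cultured 24 h more. Viability read as cellular ATP by CellTiter-Glo, % of 1% DMSO control; n = 3, mean ± SD.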

[9] = molecular target: 2-acylglycerol O-acyltransferase 2 (Mus musculus, UniProt Q80W94); experiment: Inhibition of N-terminal FLAG-tagged full-length mouse MGAT2 expressed in human FreeStyle 293-F cell membrane using 13Cx18oleoyl-CoA and 2-oleoyl-glycerol as substrate preincubated for 60 mins followed by substrate addition and measured after 30 mins by RapidFire mass spectrometric analysis; type: cell membranes; in short: as §2
2-acylglycerol O-acyltransferase 2 (Mus musculus, UniProt Q80W94), sequence (Q80W94 whole entry): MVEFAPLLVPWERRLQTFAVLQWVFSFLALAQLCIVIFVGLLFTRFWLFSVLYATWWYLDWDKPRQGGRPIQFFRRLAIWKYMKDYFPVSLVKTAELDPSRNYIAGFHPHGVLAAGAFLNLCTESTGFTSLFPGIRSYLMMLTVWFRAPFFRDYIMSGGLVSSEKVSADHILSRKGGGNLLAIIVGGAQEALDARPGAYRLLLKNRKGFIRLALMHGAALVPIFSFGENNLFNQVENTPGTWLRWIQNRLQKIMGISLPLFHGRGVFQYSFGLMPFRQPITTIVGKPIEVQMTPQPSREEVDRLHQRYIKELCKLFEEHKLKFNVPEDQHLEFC

[10] = AUC in mouse at 1 mg/kg, po administered as cassette dose by LC/MS/MS analysis; type: ADME, organism-based; conditions: in vivo; in short: as §1
[11] = Metabolic stability in human liver microsomes assessed as intrinsic clearance at 1 uM incubated for 15 to 30 mins in presence of NADPH-generating system by LC/MS/MS analysis; type: ADME, Microsome; conditions: time 15-30 min, read-out: CLH; in short: as §3
Cytochrome P450 3A4 = Cytochrome P450 3A4 (Homo sapiens, UniProt P08684); experiment: (§4) Time-dependent inhibition of CYP3A4 in human liver microsomes using testosterone as substrate assessed as remaining activity at 30 uM preincubated with compound in presence of NADPH-generating system followed by substrate addition by UPLC analysis relative to control; type: ADME, Microsome; conditions: microsomes, 30 µM
Cytochrome P450 3A4, sequence (P08684 whole entry): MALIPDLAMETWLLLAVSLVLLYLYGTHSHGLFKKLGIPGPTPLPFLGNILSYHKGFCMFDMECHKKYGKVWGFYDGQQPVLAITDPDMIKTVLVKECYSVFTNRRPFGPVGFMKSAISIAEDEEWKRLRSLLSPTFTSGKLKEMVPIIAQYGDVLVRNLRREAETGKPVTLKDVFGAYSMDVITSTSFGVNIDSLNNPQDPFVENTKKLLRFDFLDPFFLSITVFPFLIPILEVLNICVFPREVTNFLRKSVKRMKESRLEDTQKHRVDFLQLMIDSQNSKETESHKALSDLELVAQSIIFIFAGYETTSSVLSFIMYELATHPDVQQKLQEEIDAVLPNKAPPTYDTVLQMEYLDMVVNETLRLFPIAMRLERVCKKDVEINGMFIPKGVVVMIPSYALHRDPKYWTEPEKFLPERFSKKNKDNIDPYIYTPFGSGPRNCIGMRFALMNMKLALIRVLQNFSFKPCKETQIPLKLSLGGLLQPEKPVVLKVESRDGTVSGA
In short: (§5)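 Compound at 30 µM preincubated at 37 °C with human liver microsomes in pH 7.4 phosphate buffer plus an NADPH-generating system. CYP3A4 activity then measured as testosterone 6β-hydroxylation by UPLC, expressed as % of DMSO control. Remaining activity = preincubated activity ÷ non-preincubated activity × 100; n = 2.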

CYP3A4 = CYP3A4 (Homo sapiens, UniProt P08684); experiment: as §4; type: ADME, Microsome; conditions: human liver microsomes, probe testosterone, read-out: Activity; in short: as §5
CYP3A4, sequence (P08684 whole entry): as above

Structure (SMILES) | IC50 [2] | logD [5] | activity at 30 µM (CYP3A4) | Activity (NIH3T3) | also measured
Cn1nc(C(F)(F)F)cc1-c1cnc(N2CCc3cc(S(=O)(=O)Nc4c(F)cc(Cl)cc4F)cc(N4CCNC4=O)c32)nc1 | 3.7 nM | 2.7 |  | 111% | bioavailability [1]: 16%; Vd [3]: 1.96 L/kg; clearance [4]: 39.5 mL/min/kg; microsomal CLint at 1 µM [6]: 33 µL/min/mg; Papp [7]: 4 ×10⁻⁶ cm/s; MRT [8]: 2.3 h; IC50 [9]: 1.9 nM; microsomal CLint at 1 µM [11]: 4 µL/min/mg; AUC [10]: 72 ng·h/mL
O=C1CCCN1c1cc(S(=O)(=O)Nc2c(F)cc(Cl)cc2F)cc2c1N(c1ncc(-n3cc(C(F)(F)F)cn3)cn1)CC2 | 6.2 nM | 3.1 |  | 109% | 
O=C1CCCN1c1cc(S(=O)(=O)Nc2ccc(C(F)(F)F)cc2F)cc2c1N(C(=O)OC1CCN(CC(F)(F)C(F)(F)F)CC1)CC2 | 42 nM | 4.1 | 93% |  | 
O=C1CCCN1c1cc(S(=O)(=O)Nc2c(F)cc(Cl)cc2F)cc2c1N(c1ncc(-n3ccc(C(F)(F)F)n3)cn1)CC2 | 8.2 nM | 3.1 |  | 105% | 
O=C1CCCN1c1cc(S(=O)(=O)Nc2ccc(F)cc2F)cc2c1N(C(=O)OC1CCN(CC(F)(F)C(F)(F)F)CC1)CC2 | 4.1 nM | 3.7 | 59% |  | 
O=C1CCCN1c1cc(S(=O)(=O)Nc2c(F)cc(Cl)cc2F)cc2c1N(C(=O)Nc1ccc(C(F)(F)F)cc1)CC2 | 30 nM | 3.3 | 89% |  | 
O=C1CCCN1c1cc(S(=O)(=O)Nc2c(F)cc(F)cc2F)cc2c1N(C(=O)OC1CCN(CC(F)(F)C(F)(F)F)CC1)CC2 | 75 nM | 3.4 | 95% |  | 
O=C1CCCN1c1cc(S(=O)(=O)Nc2c(F)cc(Cl)cc2F)cc2c1N(C(=O)OC1CCN(CC(F)(F)C(F)(F)F)CC1)CC2 | 19 nM | 3.8 | 82% |  | 

Compounds with a lower IC50 [2], results first:

IC50 [2] | logD [5] | activity at 30 µM (CYP3A4) | Structure (SMILES) | Activity (NIH3T3) | also measured
2.1 nM | 2.9 |  | Cc1cc(C(F)(F)F)nn1-c1cnc(N2CCc3cc(S(=O)(=O)Nc4c(F)cc(Cl)cc4F)cc(N4CCCC4=O)c32)nc1 | 112% | bioavailability [1]: 52%; Vd [3]: 1.02 L/kg; clearance [4]: 7.85 mL/min/kg; microsomal CLint at 1 µM [6]: 27 µL/min/mg; Papp [7]: 18.5 ×10⁻⁶ cm/s; MRT [8]: 2.6 h; IC50 [9]: 1.1 nM; AUC [10]: 1120 ng·h/mL
0.25 nM | 4.5 |  | O=C1CCCN1c1cc(S(=O)(=O)Nc2c(F)cc(Cl)cc2F)cc2c1N(c1ccc(-c3ccc(C(F)(F)F)cc3)cc1)CC2 | 95% | TDI (Cytochrome P450 3A4): Not Active
3.4 nM |  | 43% | O=C1CCCN1c1cc(S(=O)(=O)Nc2ccc(F)cc2F)cc2c1N(C(=O)Nc1ccc(C(F)(F)F)cc1)CC2 |  | 
0.69 nM | 3.8 |  | O=C1CCCN1c1cc(S(=O)(=O)Nc2c(F)cc(Cl)cc2F)cc2c1N(c1ncc(-c3ccc(C(F)(F)F)cc3)cn1)CC2 | 105% | TDI (Cytochrome P450 3A4): Not Active
1 nM |  | 13% | CC(=O)Nc1cc(S(=O)(=O)Nc2ccc(F)cc2F)cc2c1N(CCc1ccccc1)CC2 |  | 
0.42 nM | 4.1 |  | O=C1CCCN1c1cc(S(=O)(=O)Nc2c(F)cc(Cl)cc2F)cc2c1N(c1ncc(-c3ccc(C(F)(F)F)cc3F)cn1)CC2 | 98% | 
